Compound activity: PubChem BioAssay, Johns Hopkins Ion Channel Center
KCNK9 block – blocks the human KCNK9 two-pore domain potassium channel | Q9NPC2 | HEK293 KCNK9, FluxOR thallium flux fluorescence; active compounds read low | B-score at 10 µM | 310,000 tested, 1.2% active | AID 488922;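 active = ratio B-score over 3 SD below the library mean, with starting fluorescence within 5 SD of its mean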;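 note: negative B-score means less thallium flux so channel inhibition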
KCNK3 inh – human KCNK3 channel inhibition, primary screen; O14649; CHO-KCNK3 thallium flux, FluxOR fluorescence; active compounds read low; B-score at 10 µM; 340,000 tested, 0.84% active;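 active = B-score under library mean minus 4 SD, starting fluorescence ratio at most library mean plus 5 SD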;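 note: more negative B-score means stronger inhibition of thallium flux through KCNK3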
KCNQ1 block – blocks the human KCNQ1 potassium channel. P51787. CHO-K1 KCNQ1, FluxOR thallium flux fluorescence; active compounds read high. B-score at 10 µM. 310,000 tested, 1.3% active. AID 2642;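 active = compounds whose thallium flux B-score, printed positive for inhibition, exceeds three library SD while starting fluorescence stays within three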;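 note: channel opened by potassium depolarization with thallium stimulus after 20 min compound exposure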
KCNQ1 pot – potentiators or activators of human KCNQ1 potassium channel; 310,000 tested, 0.35% active; B-score at 10 µM; CHO-K1 KCNQ1, thallium flux FluxOR fluorescence; active compounds read high; AID 2648;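 active = fluorescence ratio B-score, a plate-corrected score, at least three library SD, with initial intensity B-score within 5 SD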
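Medium – assay buffer, equal DMSO in all wells · Material – CHO-K1 cell line with stable KCNQ1 potassium channel expression · Signal – kinetic FluxOR thallium fluorescence, 10-s 1-Hz baseline, 110-s post-stimulus read · Compound – single concentration per compound, DMSO matched to controls · Schedule – 37 °C overnight plating, 90-min dark dye load, 20-min compound pretreatment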
Kir21 inh – inhibitors of mouse Kir2.1 inward-rectifier potassium channel | B-score at 10 µM | HEK293-Kir2.1, FluxOR thallium flux fluorescence; active compounds read low | P35561 | 310,000 tested, 0.85% active | AID 1672;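 active = fluorescence ratio B-score at or below minus 3 SD of library scores, with starting-brightness B-score within 2 SD, cut at about -4.2 in these data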;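 note: channel flux triggered by added potassium and thallium sulfate stimulus; B-score of peak minus minimum fluorescence over baseline after thallium stimulus; more negative B-score means stronger Kir2.1 block with less thallium influx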
Target sequence (P35561 whole entry, looked up): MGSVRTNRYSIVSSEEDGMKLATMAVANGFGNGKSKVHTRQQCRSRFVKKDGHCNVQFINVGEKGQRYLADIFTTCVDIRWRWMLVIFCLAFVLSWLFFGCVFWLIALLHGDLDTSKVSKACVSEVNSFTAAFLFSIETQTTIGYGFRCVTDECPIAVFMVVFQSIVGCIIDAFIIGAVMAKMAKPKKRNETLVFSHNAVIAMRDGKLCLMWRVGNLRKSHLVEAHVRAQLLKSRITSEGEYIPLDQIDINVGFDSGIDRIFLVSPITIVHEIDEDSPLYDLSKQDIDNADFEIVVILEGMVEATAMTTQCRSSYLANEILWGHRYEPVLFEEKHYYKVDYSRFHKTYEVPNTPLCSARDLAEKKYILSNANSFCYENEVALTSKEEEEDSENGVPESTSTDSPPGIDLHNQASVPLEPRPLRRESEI
hERG rescue – shields human hERG channel from block by proarrhythmic agents | activation (rescue from dofetilide block), less the hit threshold, % at 10 µM | CHO-hERG, FluxOR thallium flux, dofetilide IC70 present | 310,000 tested, 0.51% active | Q12809;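 active = activation above the mean of controls blocked by dofetilide plus 5 SD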;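 note: thallium influx through hERG after potassium depolarization seen as dye fluorescence rise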
Of the large screens only hits and unclear results are named; the others gave an inactive call; ! = a repeat was not active. The list is not random: actives were taken first. Their share in the collection is about 3.7%.

CC1C(=O)OC2CCN3CC4OC4(COC(=O)C(C)(O)C1(C)O)C23 (stereo not drawn)	none (no result: KCNK9 block, KCNQ1 block, KCNQ1 pot, Kir21 inh, hERG rescue)
COc1cccc(-n2c(/C=C/c3ccc(O)c(O)c3)nc3ccccc3c2=O)c1	KCNQ1 block 6
Cc1noc(C)c1CSCC(=O)Nc1ccc(C#N)c(Cl)c1	none (no result: KCNK9 block, KCNQ1 block, KCNQ1 pot, Kir21 inh, hERG rescue)
CC(C)(C)C(=O)NC1CCSC1=O (stereo not drawn)	none (no result: KCNK3 inh)
COC(=O)C1=C(c2ccc(OCc3ccccc3)cc2)C[C@@H]2CC[C@H]1N2C(=O)NC1CCN(Cc2ccccc2)CC1	none (no result: KCNK9 block, KCNQ1 block, KCNQ1 pot, Kir21 inh, hERG rescue)
CC1=C(N2CC2)C(=O)C(CO)=C(N2CC2)C1=O	none (no result: KCNK9 block, KCNQ1 block, KCNQ1 pot, Kir21 inh, hERG rescue)
COc1cc(CN2CCCC(C(=O)c3sccc3C)C2)cc(OC)c1O (stereo not drawn)	none
CCN(CC)CCO	none (no result: KCNK9 block, KCNQ1 block, KCNQ1 pot, Kir21 inh, hERG rescue)
Cc1ccccc1NC(=O)c1cc(-c2ccccc2)n(CCCN2CCOCC2)c1C	none
O=c1[nH]c(=S)n(CCC2=CCCCC2)c(O)c1C=NC1CCN(Cc2ccccc2)CC1	KCNQ1 block 7
CCN(CC)c1ccc(N=Cc2c(O)n(Cc3ccccc3)c(=O)[nH]c2=O)cc1	KCNK9 block -7.3!, KCNQ1 block 7!
N[C@@H](Cc1c[nH]c2ccccc12)c1nnc(SCc2ccccc2)o1	none
Cc1cccc(OP(=O)(Oc2ccccc2)OC(c2ccccc2)C(F)(F)F)c1 (stereo not drawn)	KCNQ1 block 8
CCCC(=O)NC(Oc1ccc(OC)cc1)C(Cl)(Cl)Cl (stereo not drawn)	Kir21 inh -5.7
CC1N=C(c2ccccc2Cl)c2cc(Br)ccc2NC1=O (stereo not drawn)	hERG rescue 7.6
CN1C(=O)NC(=O)C2(CCCC2)C1=O	none (no result: KCNK9 block, KCNQ1 block, KCNQ1 pot, Kir21 inh, hERG rescue)
O=C1c2ccccc2C2(c3ccc(Cl)cc3)NCCN12 (stereo not drawn)	hERG rescue 4.8
COc1ccc(Cn2c(O)c(/C=N/NC(=O)c3ccccc3)c(=O)[nH]c2=O)cc1	KCNQ1 block 7
C[C@@H]1C[C@H]2OC(=O)C3(CO3)[C@H]2[C@H](O)[C@]2(C)C(=O)C3OC3[C@@H]12 (stereo partly drawn)	none (no result: KCNK3 inh)
Cc1cccn2c(=O)c3c(nc12)N1CCC(Cc2ccccc2)CC1C1(C3)C(=O)N(C)C(=O)N(C)C1=O (stereo not drawn)	KCNK9 block -6.6
COc1cccc2c1N=C1CCCC3CN(C(C)=O)CCC123 (stereo not drawn)	none (no result: KCNK9 block, KCNQ1 block, KCNQ1 pot, Kir21 inh, hERG rescue)
CN1CCN(/N=C/c2c(O)n(CCC3=CCCCC3)c(=S)[nH]c2=O)CC1	none
N[C@@H](Cc1c[nH]c2ccccc12)c1nnc(SCc2ccc(Cl)cc2)o1	Kir21 inh -5.2
CC(C)C[C@H]1C(=O)N2CCCC2[C@]2(O)O[C@](NC(=O)[C@@H]3C=C4c5cccc6[nH]cc(c56)CC4N(C)C3)(C(C)C)C(=O)N12 (stereo partly drawn)	KCNQ1 block 8
CC(C)[C@H]1C(=O)N2CCC[C@H]2[C@]2(O)O[C@](NC(=O)[C@@H]3C=C4c5cccc6[nH]cc(c56)C[C@H]4N(C)C3)(C(C)C)C(=O)N12	none (no result: KCNK9 block, KCNQ1 block, KCNQ1 pot, Kir21 inh, hERG rescue)
Cc1ccccc1-c1ccc2n1Cc1cnnn1-c1ccccc1-2	none (no result: KCNK9 block, KCNQ1 block, KCNQ1 pot, Kir21 inh, hERG rescue)
COCCNCCOc1ccc(C(C)(C)c2ccccc2)cc1	Kir21 inh -12
Cc1nc(Cl)sc1C(=O)Nc1ccc2ccccc2c1	none
CCC(=NCc1cc(OC)cc(OC)c1)c1c(O)n(C2CCCCC2)c(=O)[nH]c1=O	none
C=C1C(=O)O[C@@H]2C[C@@H](C)[C@@H]3C=CC(=O)[C@@]3(C)[C@@H](O)[C@H]12	Kir21 inh -4.3
O=c1[nH]c(=S)[nH]c(O)c1/C=C1/C=c2ccccc2=N1	hERG rescue 45
Cc1ccc(C(C)C)c(OCC#CCN2CCCC2)c1	Kir21 inh -4.2
CCN(CC)c1ccc(N=Cc2c(O)n(-c3ccccc3)c(=O)[nH]c2=O)cc1	none
